In the library only some 1.5% were active in any assay of this set; here they are far more common.
CCR6 antag = CCR6 (human) receptor antagonism; P51684; CHO-K1 CCR6 PathHunter beta-arrestin, luminescence, CCL20-stimulated; inhibition, % at 20 µM; actives 0.49% (n = 340,000);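 active = compounds whose inhibition of the agonist-driven luminescence signal at 20 µM reaches about 50%, limit read from the data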;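 note: cells stimulated with CCL20 at 14 nM final; plate controls were DMSO with CCL20 for no effect and DMSO without agonist for full effect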
Target sequence (P51684 whole entry, looked up): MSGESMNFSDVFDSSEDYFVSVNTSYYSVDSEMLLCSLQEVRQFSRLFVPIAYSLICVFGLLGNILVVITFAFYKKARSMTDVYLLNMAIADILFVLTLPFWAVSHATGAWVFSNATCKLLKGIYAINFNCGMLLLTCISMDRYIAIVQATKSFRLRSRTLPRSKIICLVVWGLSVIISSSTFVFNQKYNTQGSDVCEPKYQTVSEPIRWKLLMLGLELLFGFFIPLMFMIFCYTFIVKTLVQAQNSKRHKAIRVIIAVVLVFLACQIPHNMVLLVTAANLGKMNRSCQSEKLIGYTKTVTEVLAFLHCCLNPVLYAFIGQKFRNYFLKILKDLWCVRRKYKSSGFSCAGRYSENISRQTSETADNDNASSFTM
APJ agonist = APJ receptor agonism. CHO-K1 APJ PathHunter beta-arrestin, luminescence; 0% DMSO wells, 100% apelin. AID 2520. P35414. activation, % at 20 µM. actives 0.11% (n = 330,000);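 active = activation more than six SD over the plate average, tested at 20 µM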;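 note: 0% = DMSO alone and 100% = apelin-13 at 10 nM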
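Test system: CHO-K1 APJ beta-arrestin complementation cell line. Amount: cell density 1000 per well. Controls: DMSO negative, 10 nM Apelin-13 positive. Signal: luminescent beta-gal fragment complementation, chemiluminescent substrate. Read-out basis: agonist-driven arrestin binding to APJ. Timing: compound stimulation 90 min at 25 °C, detection 60 min.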
APJ antag = antagonists of human APJ apelin receptor | AID 2521 | P35414 | inhibition, % at 20 µM | actives 0.32% (n = 330,000) | CHO-K1 APJ beta-arrestin complementation, luminescence;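 active = inhibition above about 40% at 20 µM, limit read from the data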;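 note: cells challenged with 10 nM apelin-13 agonist together with compound; plate controls were apelin-13 plus DMSO wells for no effect and DMSO wells lacking apelin-13 for full effect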
EBI2 antag = blocks human EBI2 receptor beta-arrestin signaling. P32249. EBI2 beta-arrestin recruitment, luminescence, 7a,25-OHC stimulated. inhibition, % at 5 µM. actives 0.81% (n = 360,000). AID 651636; in the data active = inhibition above about 38%;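 note: enzyme fragment complementation signal reports receptor beta-arrestin coupling in cells; 0% = agonist plus DMSO wells and 100% = wells without agonist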
CXCR6 inh = inhibitors of human CXCR6 receptor. AID 602244. inhibition, % at 20 µM. actives 0.36% (n = 360,000). CHO-K1 PathHunter CXCR6 beta-arrestin, luminescence. O00574; in the data active = inhibition above about 34%, passing the limit was not always enough;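 note: antagonist mode with CXCL16 agonist at 10 nM final; 0% = 10 nM CXCL16 with DMSO and 100% = unstimulated wells without agonist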
Target sequence (O00574 whole entry, looked up): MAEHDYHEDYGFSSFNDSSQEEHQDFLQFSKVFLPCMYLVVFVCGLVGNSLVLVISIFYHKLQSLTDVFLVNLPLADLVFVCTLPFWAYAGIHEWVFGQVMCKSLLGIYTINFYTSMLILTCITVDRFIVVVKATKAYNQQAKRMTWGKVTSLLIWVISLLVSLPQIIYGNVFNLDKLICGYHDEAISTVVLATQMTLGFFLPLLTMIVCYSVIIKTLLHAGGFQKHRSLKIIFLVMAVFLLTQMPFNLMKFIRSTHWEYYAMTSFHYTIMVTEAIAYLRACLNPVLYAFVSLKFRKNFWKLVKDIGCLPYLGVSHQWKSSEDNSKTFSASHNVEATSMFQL
APJ ag conf = confirmation of human APJ apelin receptor agonists; shares compounds with APJ agonist; AID 2764; activation, % at 20 µM; CHO-K1 APJ PathHunter beta-arrestin, luminescence; actives 10% (n = 310);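 active = activation above 40%, taking the highest of four retests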;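 note: plate controls were DMSO wells for no effect and apelin-13 at 10 nM for full effect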
An asterisk follows results filed as active; . = no result given; ! = repeats disagree.

SMILES	CCR6 antag	APJ agonist	APJ antag	EBI2 antag	CXCR6 inh	APJ ag conf
O=C(NC1CCCC1)C1c2ccccc2OCC(=O)N1Cc1cccnc1 (stereo unspecified)	.	.	.	-9.3	-5.0	.
COc1cccc(NC(=O)Nc2nc(-c3ccc(OC)c(OC)c3)cs2)c1	-2.9	19.2*	-17.0	-87.8	-11.6	32.0
C[C@@H]1CN([C@H](C)CO)C(=O)c2cc(C#CC3CCCCC3)cnc2O[C@H]1CN(C)Cc1cccnc1	.	.	.	2.6	1.8	.
CN(Cc1ccc(Cl)cc1)C(c1cc2ccccc2o1)c1nnnn1C(C)(C)C (stereo unspecified)	.	.	.	-1.0	8.7	.
CCOC(=O)N1CCN(C(=O)c2ccc(Cn3c(=S)[nH]c4cc5c(cc4c3=O)OCO5)cc2)CC1	-9.9	23.4*	-16.3	-29.3	4.5	14.9
N#C/C(=C\c1ccc([N+](=O)[O-])o1)c1nc2ccccc2[nH]1	3.3	42.1*	-15.3	.	.	6.5
COC(=O)c1c(C(=O)OC)c2ccncn2c1Cl	-7.5	0.2	16.8	3.0	7.3	.
COc1ccc(/C(N)=N/OC(=O)c2cccs2)cc1OC	-5.1	18.1*	-72.2	-1.3	-15.4	26.1
N#Cc1cc2cc3ccccc3nc2n2c(=O)c3ccccc3nc12	7.3	14.6*	-30.9	-15.1	-18.1	3.0
Cc1[nH]c2ccccc2c1C(=O)COC(=O)C1CC(O)CN1S(=O)(=O)c1ccc(Cl)cc1 (stereo unspecified)	-13.8	28.0*	-15.8	-16.2	-6.3	4.3
Cc1ccc(CC2(C)C(=O)Nc3c(Cl)ccc(Cl)c32)cc1 (stereo unspecified)	.	.	.	-3.4	-1.4	.
COc1ccc([C@H]2CC(=O)C=C(c3cccc(C(C)C)c3)C2)cc1	23.4	-4.2	-2.7	3.8	6.5	.
CCNC(=O)C1(C)CCN(Cc2ccccc2-c2ccccc2)C1 (stereo unspecified)	.	.	.	-6.2	-2.7	.
N/C(=N\OC(=O)c1ccc2ccccc2c1)c1ccccc1Cl	-46.6	43.5*	-176.7	4.7	-17.7	18.3
Cc1cccc(NC(=S)NC(=O)CCc2ccccc2)c1	-35.2	19.2*	-82.3	14.7	-19.0	25.4
O=C(CCl)c1ccc2c(c1)CCN2C(=O)C1CC1	.	0.1	27.5	.	.	.
O=C(CCC1CCCN(Cc2ccc3c(c2)CCO3)C1)NCc1ccc(F)c(F)c1 (stereo unspecified)	17.9	-1.0	9.7	-4.1	-3.4	.
CSc1ccc(C(=O)C2CCCN(C(=O)c3ccc4c(c3)no[n+]4[O-])C2)cc1 (stereo unspecified)	-2.8	18.4*	-106.7	-8.9	-18.4	44.4*
NC(=O)CSc1nc2ccc([N+](=O)[O-])cc2[nH]1	17.9	-0.1	4.9	-5.5	6.9	.
CCCCCCc1cc2cc(C(=O)Nc3ccccc3)c(=O)oc2cc1O	-98.7	11.3*	-38.5	-33.1	-70.0	43.0*
CCOC1=CC2=C(C(=O)C(Cl)=CC2=O)[C@@H]2CN(S(=O)(=O)c3ccc(C)cc3)[C@@H](c3ccccc3)[C@H]12	.	.	.	4.9	24.6	.
COc1ccc(CCN2CCC(Nc3nc4ccccc4n3Cc3ccc(F)cc3)CC2)cc1	4.2	31.9*	18.1	-1.7	0.9	16.9
Oc1ccc(Cl)cc1N=Cc1sc2ccccc2c1Cl	2.9	.	.	-10.0	-13.9	.
O=C(O)CCN1C(=O)/C(=C2\C(=O)N(Cc3ccccc3Cl)c3ccccc32)SC1=S	.	0.0	-3.6	0.1	15.9	.
COc1ccc(NC(C)=O)cc1S(=O)(=O)NC(C)c1ccc(-n2ccnc2)cc1 (stereo unspecified)	5.8	-3.6	-6.1	-2.4	7.0	.
SMILES	CCR6 antag	APJ agonist	APJ antag	EBI2 antag	CXCR6 inh	APJ ag conf
COc1cc(/C=C2/CC/C(=C/c3ccc(O)c(OC)c3)C2=O)ccc1O	61.5*	-5.8	1.9	14.8	55.4*	.
CC(C)NC(=O)C(c1ccc(F)cc1)N(C(=O)CCC(=O)Nc1ccccn1)c1cccc(F)c1 (stereo unspecified)	18.0	-1.4	-11.6	-0.7	4.5	.
COc1cccc(N2CCN(c3ncnc4c3[nH]c3ccccc34)CC2C)c1 (stereo unspecified)	.	19.0*	-57.4	.	.	41.4*
CCCCNc1c(-c2ccc(OC)c(SC(C)CC)c2)nc2ccc(C)cn12 (stereo unspecified)	25.1	26.1*	-27.7	-71.0	11.7	8.8
Fc1ccc(Oc2nc(-c3ccccc3)nnc2C(F)(F)F)cc1	30.1	-1.2	-1.7	-7.4	29.9	.
CCN(CC)CCCNC(=O)c1cc(Cl)c(NC(=O)C2=C(C)OCCS2)cc1OC	7.5	12.8*	14.1	-7.8	0.8	30.2
O=C(O)c1cc2cc(Cl)ccc2[nH]1	-9.5	.	.	0.8	6.7	.
N/C(=N/OC(=O)c1cccc([N+](=O)[O-])c1)c1cccc([N+](=O)[O-])c1	6.1	25.9*	-41.8	4.3	6.8	36.8
CCOc1ncccc1C(=O)NCCc1ccc(Cl)cc1	16.8	-2.2	14.7	10.5	-0.1	.
COc1ccc2[nH]c3c(=O)n(/N=C/[C@H]4C(C)C=C(C)CC4C)c(=O)[nH]c3c2c1 (stereo partly specified)	-2.0	23.9*	-29.7	-7.9	-11.5	27.6
CC1(Oc2ccc(-n3ccnc3)cc2)CCN(Cc2cccn2-c2nccs2)C1 (stereo unspecified)	.	.	.	-1.5	11.7	.
O=C(COC(=O)c1ccc2ncsc2c1)Nc1ccc(OC(F)(F)F)cc1	4.8	17.6*	2.1	-2.9	-4.2	12.5
CC(C)Nc1ccc(Nc2ccnc3cc4ccccc4cc23)cc1	22.8	23.9*	10.0	24.4	11.8	34.1
C=CCn1c(SCCC)nc(O)cc1=O	1.1	33.8*	-1.9	-11.4	-5.5	4.0
N/C(Cc1ccc(Cl)c(Cl)c1)=N\OC(=O)c1cccs1	-25.1	18.5*	-46.6	-22.2	-18.9	40.4*
COc1cc2c3nnc(-c4ccc(F)cc4)c-3cn(Cc3ccccc3)c2cc1OC	4.5	24.2*	18.3	2.4	-4.3	35.7
O=C1NC[C@H](CCCCN2C[C@H](Cc3ccccc3)N(CCC3CCCCC3)C(=O)C2=O)N(Cc2ccccc2)C1=O	.	.	.	0.4	4.6	.
CN(C)c1ccc(/C=C2\SC(=S)N(Nc3ncc(C(F)(F)F)cc3Cl)C2=O)cc1	36.0	-6.7	33.0	25.9	29.0	.
CCN(CC)C(=O)Cn1nc(-c2ccccc2O)nc1SCC(=O)Nc1ccc(OC)cc1	5.9	-0.6	-12.1	14.2	0.2	.
CCOC(=O)C1CCN(C(=O)C2CC(=O)N(c3ccc(C)cc3)C2)CC1 (stereo unspecified)	-4.3	-1.5	4.5	8.6	-3.0	.
Nc1c(C(O)(C(F)(F)F)C(F)(F)F)cc(C(O)(C(F)(F)F)C(F)(F)F)c2ccccc12	6.1	49.9*	-9.3	-21.4	4.3	37.1
O=C(CSc1n[nH]c(=O)n1C1CC1)Nc1cc(Cl)ccc1Oc1ccccc1	-5.2	12.5*	-16.1	-8.8	-11.1	20.3
CC(=O)Nc1ccc(/C(C)=N/Nc2nc(Nc3cccc4ccccc34)nc(N3CCOCC3)n2)cc1	5.4	-1.7	-6.6	12.9	-2.2	.

Assay outcomes (PubChem BioAssay)
